For 116 compounds, outcome results are on record in PubChem BioAssay AID623869 (Vanderbilt High Throughput Screening Facility, 2012).

Hit rate of the full screen: of about 2,100 compounds, about 75 (4%) were called active.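 How the source made its calls: active means calcium fluorescence trace judged by eye to show a response, as agonist, enhancer of the glutamate response, or inhibitor; inactive means trace judged by eye to show no response.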 The sample as a whole holds a higher share of actives than the screen did.

Chain of Metabotropic glutamate receptor 8 (Rattus norvegicus) (P70579 whole entry, looked up): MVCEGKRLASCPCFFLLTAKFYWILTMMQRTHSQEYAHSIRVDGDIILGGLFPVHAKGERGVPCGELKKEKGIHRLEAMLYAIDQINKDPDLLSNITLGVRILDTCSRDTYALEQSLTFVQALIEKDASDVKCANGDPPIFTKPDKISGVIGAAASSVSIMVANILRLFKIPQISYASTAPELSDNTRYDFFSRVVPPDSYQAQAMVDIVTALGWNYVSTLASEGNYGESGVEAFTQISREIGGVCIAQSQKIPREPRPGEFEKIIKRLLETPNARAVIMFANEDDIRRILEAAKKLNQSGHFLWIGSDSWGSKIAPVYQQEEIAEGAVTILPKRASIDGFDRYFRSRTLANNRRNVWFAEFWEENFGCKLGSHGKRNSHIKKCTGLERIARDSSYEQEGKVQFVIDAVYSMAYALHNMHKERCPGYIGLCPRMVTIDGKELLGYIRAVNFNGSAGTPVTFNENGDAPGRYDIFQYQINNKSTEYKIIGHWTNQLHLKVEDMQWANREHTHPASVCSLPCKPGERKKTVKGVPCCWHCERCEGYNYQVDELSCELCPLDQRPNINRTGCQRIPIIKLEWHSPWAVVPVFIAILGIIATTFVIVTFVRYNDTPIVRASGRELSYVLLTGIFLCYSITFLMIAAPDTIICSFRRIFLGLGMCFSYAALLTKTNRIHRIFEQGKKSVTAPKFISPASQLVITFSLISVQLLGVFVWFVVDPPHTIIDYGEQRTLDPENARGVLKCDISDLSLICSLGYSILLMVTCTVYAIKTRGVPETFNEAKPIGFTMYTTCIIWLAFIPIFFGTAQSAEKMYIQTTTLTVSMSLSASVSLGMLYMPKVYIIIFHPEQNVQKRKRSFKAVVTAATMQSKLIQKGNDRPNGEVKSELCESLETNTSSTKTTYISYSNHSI

This test has as its target Metabotropic glutamate receptor 8 (Rattus norvegicus) (UniProt P70579). As to the kind of experiment: mGlu8-mediated intracellular calcium response modulators – cell-based, HEK293 rmGlu8, Gqi9 chimera, Fluo-4 calcium, counter-screen for GIRK activator project, confirmation (AID 623869). The note with it: HEK293 rmGlu8/Gqi9 calcium flux, Fluo-4 fluorescence; glutamate at EC20 added after compound. In short, it runs like this:
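System – HEK-293 cells stably expressing rat mGlu8, plus transient chimeric Gqi9 · Medium – HEPES-buffered HBSS, pH 7.4 · Also added – EC20 glutamate · Compound – one dose, 20 µM addition solution, 0.2% DMSO · Times – compound 4 min before glutamate, then 2 min recording · Measured by – Fluo-4 calcium fluorescence sampled at 1 Hz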
For orientation: A change in cytosolic calcium serves as a functional read-out for many receptors and channels.
As for `CCCc1nnc2n1N=C(c1ccc(OC)c(OC)c1)CS2`, the outcome was “active; 2”. Turning to `O=C(NC(=S)Nc1ccc(Oc2ccc(Cl)cc2)cc1)c1ccccc1`, the outcome is “inactive; 0”. `COc1ccc(CCNC(=O)CSc2nnc(-c3ccc(F)cc3)c3ccccc23)cc1OC`: the outcome was “inactive; 0”. Under `O=C(NNC(=O)c1sccc1-n1cccc1)c1ccc(Cl)cc1` stands “inactive; 0”; under `Cc1ccccc1NC(=S)NC(=O)c1cncc(Br)c1`, “inactive; 0”; under `COC(=O)c1ccc(-n2c(C)cc(C(=O)CSc3ccc(NC(C)=O)cc3)c2C)cc1`, “active; 2”. The value for `Cc1ccc(C(=O)NC(=S)Nc2ccccc2C(F)(F)F)cc1` was “inactive; 0”; that for `CCc1nc(SCC(=O)N2CC(=O)Nc3ccccc32)c2c(C)c(C)sc2n1` was “inactive; 0”; that for `COc1ccccc1C1=Nn2c(nnc2C2CCCCC2)SC1` was “inactive; 0”. Under `COC(=O)c1ccc(CSc2ccc3nnc(-c4ccccc4)n3n2)o1` stands “active; 2”; under `COc1ccc2nc(/N=C/c3c(C)[nH]n(-c4ccc(C)cc4C)c3=O)sc2c1`, “inactive; 2”; under `CC12CC3CC(C)(C1)CC(C(=O)NC(=S)N1CCCCC1)(C3)C2`, “inactive; 0”. As for `Cc1ccc(NC(=S)c2nc3ccccc3[nH]2)cc1`, the outcome is “inactive; 0”. Under `Cc1ccccc1C(=O)NC(=S)NCCc1ccccc1` stands “active; -1”; under `Cc1sc2nc(C(C)C)nc(SCC(=O)N3c4ccccc4CC3C)c2c1C` (stereo unspecified), “inactive; 0”; under `CCC(C)(C)NC(=O)C(c1ccc(F)cc1)N(Cc1ccco1)C(=O)c1cnccn1` (stereo unspecified), “inactive; 0”.

With `Oc1ccccc1CNc1ccc(Br)cn1`, the outcome is “active; -1”. Take `C=C(C)CNC(=S)Nc1nc2c(cc1C(=O)OCC)CCCC2`: the outcome was “inactive; 0”. Under `CNc1nc(Cl)nc(NC(C)(C)C)n1` stands “active; 2”; under `COc1cc(-c2nnc(CSc3nc4ccccc4s3)o2)cc(OC)c1OC`, “inactive; 0”. Under `Cc1cc(C(=O)CSc2n[nH]c(N)n2)c(C)n1-c1cc(F)ccc1F` stands “inactive; 0”; under `Cc1ccc(-c2cc(-c3n[nH]c(=S)o3)c3ccccc3n2)cc1`, “inactive; 0”; under `COC(=O)c1onc(C(=O)c2ccccc2)c1C(=O)OC`, “inactive; 0”. For the compound `Brc1ccccc1C1=Nn2c(nnc2-c2ccccc2)SC1`, the outcome was “inactive; 0”.

Turning to `S=c1[nH]nc(-c2ccccn2)n1/N=C/c1ccc(Br)s1`, the outcome was “inactive; 0”. Under `O=C(CCc1ccccc1)NNC(=S)NC(=O)c1ccc(Cl)cc1` stands “active; 1”; under `O=C(NC(=S)N1CCN(c2ccc(Cl)cc2[N+](=O)[O-])CC1)c1cccs1`, “inactive; 0”. The value for `Cc1ccc(C)c(C(=O)c2c(C)nc3sccn23)c1` was “active; -1”; that for `CN(C(=O)CSC1=Nc2ccccc2C2=NC(c3ccccc3)C(=O)N12)C1CCCCC1` (stereo unspecified) was “inactive; 0”; that for `CCN(CC)C(=O)CSc1nc2ccccc2c(=O)n1-c1ccccc1OC` was “inactive; 0”. Under `O=C(NC(=S)Nc1ccccn1)c1ccco1` stands “inactive; 0”.

Consider `Fc1cccc2sc(Nc3nnc(-c4ccco4)o3)nc12`, for which the outcome is “inactive; 0”.

For the compound `CCOC(=S)NC(=O)c1sc2ccccc2c1Cl`, the outcome was “inactive; 0”. Under `COc1ccc(-c2nnc(NC(=O)c3ccc(F)cc3)o2)cc1` stands “inactive; 0”; under `CC(C)CNC(=S)NC(=O)c1ccc(Cl)cc1Cl`, “inactive; 0”; under `Brc1ccccc1-c1nnc2sc(-c3ccc4c(c3)OCCO4)nn12`, “inactive; 0”. The value for `O=C(NC(=S)Nc1ccc(N2CCOCC2)c(Cl)c1)c1cncc(Br)c1` was “inactive; 0”; that for `CCOC(=O)c1sc2ncnc(NCc3ccco3)c2c1C` was “active; 2”. The value for `COc1cccc(-n2c(SCC(=O)NCCC3=CCCCC3)nc3n[nH]c(C)c3c2=N)c1` was “inactive; 0”; that for `O=C1c2ccccc2NC(c2ccc(-c3cccc(Cl)c3)o2)N1O` (stereo unspecified) was “inactive; 0”; that for `CC(C)CNC(=S)NC(=O)c1ccccc1Cl` was “inactive; 0”.

With `Cc1ccc(C)c(N=C2CCCN2Cc2ccccc2)c1C#N`, the outcome was “inactive; 0”. In the case of `CCNC(=S)Nc1nc2c(cc1C(=O)OCC)CCCC2`, the outcome is “active; 2”. Under `COc1ccccc1/C=C/C(=O)NC(=S)N(C)C1CCCCC1` stands “inactive; 0”; under `Cc1ccc(OCC(=O)NNC(=O)C(=O)NC(C)(C)C)cc1`, “inactive; 0”. The value for `O=C(NNc1nc2ccccc2nc1C(F)(F)F)c1ccccc1` was “inactive; 0”; that for `CC(C)C(=O)Nc1ccccc1N1CCN(C(=O)c2ccccc2)CC1` was “inactive; 0”; that for `Cc1ccccc1-n1c(SCc2ccccn2)nc2n[nH]c(C)c2c1=N` was “active; 2”. As for `O=C(CNC(=S)NC(=O)c1cccs1)c1ccccc1`, the outcome is “inactive; 0”. For the compound `CC(=O)Nc1ccc(SCC(=O)c2cc(C)n(-c3ccccc3F)c2C)cc1`, the outcome was “active; 2”. The value for `Cc1cccc(C(=O)NC(=S)NNC(=O)c2cccs2)c1` was “active; 1”; that for `O=C(COc1ccccc1Cl)NC(=S)N1CCc2ccccc21` was “inactive; 0”; that for `Cc1ccccc1NC(=S)NC(=O)CCc1ccccc1` was “inactive; 0”.

As for `Cc1cccc(NC(=S)NNC(=O)c2sccc2C)c1`, the outcome was “inactive; 0”. The value for `Cc1ccc(/C=N/n2c(-c3cccs3)n[nH]c2=S)cc1` was “inactive; 0”; that for `Cc1ccccc1C(=O)NC(=S)Nc1ccc(Oc2ccc(Cl)cc2)cc1` was “inactive; 4”. Under `CCOC(=O)c1c2n(c3c(NCc4ccccc4)ncnc13)CCCC2` stands “inactive; 0”. Under `CCc1nc(N2CCOCC2)c(C#N)c2c1CCCC2` stands “active; 2”; under `c1csc(CCNc2ncnc3sc4c(c23)CCC4)c1`, “inactive; 0”. On to `Cc1ccc(C)c(NC(=S)NNC(=O)c2cc3c(s2)CCC(C)C3)c1` (stereo unspecified), for which the outcome is “inactive; 0”. Consider `O=S(=O)(c1ccc(-c2nnc(SCc3nnc(-c4ccccc4)o3)o2)cc1)N1CCCC1`, for which the outcome is “inactive; 0”. In the case of `CCOC(=O)c1c(NC(=S)NC)sc2c1CC(C)(C)SC2`, the outcome is “inactive; 0”. The value for `O=[N+]([O-])c1ccc(/C=N/NC(=S)Nc2ccccc2F)o1` was “inactive; 0”. On to `CCn1c(SCC(N)=O)nc2sc3c(c2c1=O)CCCC3`, for which the outcome was “inactive; 0”. The value for `C=CCn1c(=S)[nH]c2sc3c(c2c1=O)CCC3` was “inactive; 0”.

For the compound `COC(=O)c1ccccc1NC(=S)NC(=O)c1ccc(C)cc1`, the outcome was “inactive; 0”. Under `CC1(C)CC(=O)C2=C(C1)OC(/N=C/N1CCOCC1)=C(C#N)C2c1ccccc1` (stereo unspecified) stands “inactive; 0”; under `CC(C)CNC(=S)Nc1ccc(Oc2ccccc2)cc1`, “active; 2”; under `CN(C)S(=O)(=O)c1cccc(NC(=S)Nc2ccc(Cl)cc2Cl)c1`, “inactive; 4”. Under `COc1ccc(/C=N\NC(=S)SCN2C(=O)C3CCC(C)(C2=O)C3(C)C)cc1` (stereo unspecified) stands “inactive; 0”; under `CCn1nc(C(=O)OCC(=O)N2CCc3ccccc32)c2ccccc2c1=O`, “inactive; 0”; under `COC(=O)c1sccc1NC(=O)CSc1ccccc1NS(=O)(=O)c1cc(Cl)ccc1Cl`, “inactive; 0”. Under `O=S(=O)(Nc1nc(-c2sccc2Cl)cs1)c1cc(Cl)ccc1Cl` stands “active; -1”; under `Cc1ccc(C(=O)NNC(=S)NC(=O)c2ccc(Cl)cc2Cl)cc1`, “inactive; 4”; under `O=C(NC(Nc1nc2ccc([N+](=O)[O-])cc2s1)(C(F)(F)F)C(F)(F)F)c1ccccc1`, “inactive; 4”. With `Cc1ccc(C)c(NC(=S)NNC(=O)c2csc(C(C)C)c2)c1`, the outcome was “inactive; 0”. Under `FC(F)(F)c1cccc(NC(=S)NC2CCCC2)c1` stands “active; -1”. Under `O=C(N/N=C1/C(=O)c2cccc3cccc1c23)c1ccc(Cl)cc1` stands “inactive; 0”.

For `CCCCOc1ccc(C(=O)NNC(=S)NC(=O)CC)cc1`, the outcome was “inactive; 0”.

On to `O=c1c(-c2ccccc2)nc(-c2ccccc2)cn1O`, for which the outcome was “inactive; 0”.

In the case of `CCOC(=O)Cc1csc(NC(=S)NC(=O)c2ccccc2Br)n1`, the outcome was “inactive; 0”. Under `CCn1c(O)c(N=NC(=O)CNc2cccc(C)c2)c2ccccc21` stands “inactive; 0”. The value for `CC(C)(C)c1ccc(C(=O)NC(=S)Nc2nc3c(s2)CCCC3)cc1` was “active; 2”; that for `C=CCN(CC=C)C(=S)NC(=O)c1ccc(OC)c(Br)c1` was “inactive; 0”. The value for `O=C(NC(=S)N(Cc1ccccc1)Cc1ccccc1)c1ccccc1F` was “inactive; 0”.

For `Cc1ccccc1C(=O)NNC(=S)NC(=O)c1ccc(Cl)cc1Cl`, the outcome is “active; 1”. Under `O=C(Nc1nnc(-c2ccccc2Cl)o1)c1ccc(S(=O)(=O)N2CCCCCC2)cc1` stands “inactive; 3”; under `O=C(CC(O)(C(F)(F)F)C(F)(F)F)Nc1ccc(Cl)c(Cl)c1`, “active; 1”; under `CCOc1ccc2nc(/N=C/c3c(C)[nH]n(-c4ccccc4)c3=O)sc2c1`, “inactive; 0”. Under `Cc1cc(C)n(-c2nnc(C)n2/N=C/c2ccccc2OCc2ccccc2Cl)n1` stands “inactive; 0”; under `CCOc1cc(-c2noc(-c3cccnc3)n2)ccc1OC`, “inactive; 0”; under `CCN(c1ccccc1)S(=O)(=O)c1ccc(NC(=S)NC(=O)c2ccc(Br)o2)cc1`, “inactive; 0”. The value for `O=C(Nc1ccc2[nH]c(=S)sc2c1)c1ccccc1` was “inactive; 0”; that for `COc1cc(NC(=O)C(=O)NNC(=O)C2CCCCC2)c(OC)cc1Cl` was “inactive; 0”; that for `Cc1sc2ncnc(SCc3ccco3)c2c1C` was “inactive; 0”. With `CCCc1cc(-c2n[nH]c(=S)n2Cc2ccccc2)cs1`, the outcome is “active; -1”.

In the case of `CC(C)(C)NC(=O)C(c1ccncc1)N(C(=O)c1csnn1)c1ccccc1` (stereo unspecified), the outcome was “active; -1”. Under `Cc1ccc(NC(=S)NNc2ncc(C(F)(F)F)cc2Cl)c(C)c1` stands “inactive; 0”; under `Cc1cc(NC(=O)c2c(F)cccc2Cl)n(-c2nc3ccccc3[nH]2)n1`, “inactive; 0”.

Take `O=C(NC(=S)N1CCCc2ccccc21)c1ccc(Br)cc1`: the outcome is “inactive; 0”. As for `CCC(Sc1ccc2nnc(-c3ccc(F)cc3)n2n1)C(=O)OC` (stereo unspecified), the outcome is “inactive; 0”. Under `COC(=O)c1sc(NC(=S)NC(=O)c2ccccc2)nc1C` stands “inactive; 0”; under `Cc1sc2nc(C(C)C)nc(SCC(=O)NCc3ccco3)c2c1C`, “inactive; 0”; under `CCOC(=O)Cc1csc(NC(=S)NC(=O)c2ccccc2C)n1`, “inactive; 0”. The value for `COc1ccc(NC(=O)C(=O)NNC(=O)c2cccs2)c(OC)c1` was “inactive; 0”. Under `CC(C)CNC(=S)NC(=O)c1ccc([N+](=O)[O-])cc1` stands “inactive; 0”.

For the compound `CCCN1C(=O)/C(=C/c2ccc(C)s2)NC1=S`, the outcome is “inactive; 0”. Under `S=C(Nc1ccc(Oc2ccccc2)cc1)NC1CCCC1` stands “active; 2”; under `CC1Cc2ccccc2N1C(=S)NC(=O)c1ccc(Cl)cc1Cl` (stereo unspecified), “inactive; 0”. On to `COC(=O)c1cc(CSc2nc3ccc(C)cc3[nH]2)oc1C`, for which the outcome is “inactive; 0”. The value for `Cc1[nH]n(-c2ccc(Cl)cc2)c(=O)c1/C=N/c1nnc(-c2ccccc2)s1` was “inactive; 0”; that for `COC(=O)C(C)N(C(=O)c1cccc2ccccc12)c1c(C)cccc1C` (stereo unspecified) was “inactive; 0”. Under `Cc1ccc(C(=O)NNC(=S)NC(=O)COc2ccccc2)cc1` stands “active; 1”. Under `COc1ccc(NC(=S)Nc2ccc(OCc3ccccc3)cc2)cc1OC` stands “inactive; 0”; under `CCOC(=O)c1c(NS(=O)(=O)c2ccc(Br)cc2)sc2c1CCC2`, “inactive; 0”. For `CCC1c2ccc(C)n2CCN1C(=O)Nc1ccccc1C(=O)OC` (stereo unspecified), the outcome was “active; 2”.
